Data taken from ChEMBL document CHEMBL4130613, “Identification and Proposed Relative and Absolute Configurations of Niphimycins C-E from the Marine-Derived Streptomyces sp. IMB7-145 by Genomic Analysis” (J Nat Prod, 2018).
Converted amounts (≈) assume the structure as drawn.

Experiments:
[1] = test system: Staphylococcus epidermidis; assay: Antibacterial activity against methicillin-resistant Staphylococcus epidermidis 12-8 after 18 hrs by agar dilution method; format: functional; settings: 12-8, 18 h
[2] = test system: Staphylococcus aureus; assay: Antibacterial activity against methicillin-resistant Staphylococcus aureus ATCC 33591 after 18 hrs by agar dilution method; format: functional; settings: ATCC 33591, 18 h
[3] = test system: Staphylococcus aureus; assay: Antibacterial activity against methicillin-resistant Staphylococcus aureus 12-33 after 18 hrs by agar dilution method; format: functional; settings: 12-33, 18 h
[4] = test system: Enterococcus faecalis; assay: Antibacterial activity against vancomycin-resistant Enterococcus faecalis ATCC 51299 after 18 hrs by agar dilution method; format: functional; settings: ATCC 51299, 18 h
[5] = test system: Enterococcus faecalis; assay: Antibacterial activity against vancomycin-resistant Enterococcus faecalis 09-9 after 18 hrs by agar dilution method; format: functional; settings: 09-9, 18 h
[6] = test system: Enterococcus faecium; assay: Antibacterial activity against vancomycin-resistant Enterococcus faecium ATCC 700221 after 18 hrs by agar dilution method; format: functional; settings: ATCC 700221, 18 h
[7] = test system: Enterococcus faecium; assay: Antibacterial activity against vancomycin-resistant Enterococcus faecium 12-1 after 18 hrs by agar dilution method; format: functional; settings: 12-1, 18 h
[8] = test system: Candida albicans; assay: Antifungal activity against Candida albicans ATCC 10231 after 18 hrs by agar dilution method; format: functional; settings: ATCC 10231, 18 h
[9] = test system: Escherichia coli; assay: Antibacterial activity against extended-spectrum beta-lactamase-negative Escherichia coli ATCC 25922 after 18 hrs by agar dilution method; format: functional; settings: ATCC 25922, 18 h
[10] = test system: Escherichia coli; assay: Antibacterial activity against extended-spectrum beta-lactamase-negative Escherichia coli 1515 after 18 hrs by agar dilution method; format: functional; settings: Escherichia coli, 1515, 18 h
[11] = test system: Escherichia coli; assay: Antibacterial activity against extended-spectrum beta-lactamase-negative Escherichia coli 12-14 after 18 hrs by agar dilution method; format: functional; settings: 12-14, 18 h
[12] = test system: Escherichia coli; assay: Antibacterial activity against extended-spectrum beta-lactamase-positive Escherichia coli 12-15 after 18 hrs by agar dilution method; format: functional; settings: 12-15, 18 h
[13] = test system: Klebsiella pneumoniae; assay: Antibacterial activity against extended-spectrum beta-lactamase-positive Klebsiella pneumoniae ATCC 700603 after 18 hrs by agar dilution method; format: functional; settings: Klebsiella pneumoniae, 700603, 18 h
[14] = test system: Klebsiella pneumoniae; assay: Antibacterial activity against extended-spectrum beta-lactamase-negative Klebsiella pneumoniae 7 after 18 hrs by agar dilution method; format: functional; settings: Klebsiella pneumoniae, 7, 18 h
[15] = test system: Klebsiella pneumoniae; assay: Antibacterial activity against NDM-1 positive Klebsiella pneumoniae ATCC BAA-2146 after 18 hrs by agar dilution method; format: functional; settings: ATCC BAA-2146, 18 h
[16] = test system: Klebsiella pneumoniae; assay: Antibacterial activity against extended-spectrum beta-lactamase-negative Klebsiella pneumoniae 12-4 after 18 hrs by agar dilution method; format: functional; settings: 12-4, 18 h
[17] = test system: Klebsiella pneumoniae; assay: Antibacterial activity against extended-spectrum beta-lactamase-positive Klebsiella pneumoniae 12-8 after 18 hrs by agar dilution method; format: functional; settings: 12-8, 18 h
[18] = test system: Pseudomonas aeruginosa; assay: Antibacterial activity against Pseudomonas aeruginosa ATCC 27853 after 18 hrs by agar dilution method; format: functional; settings: ATCC 27853, 18 h
[19] = test system: Pseudomonas aeruginosa; assay: Antibacterial activity against Pseudomonas aeruginosa PAO1 after 18 hrs by agar dilution method; format: functional; settings: PAO1, 18 h
[20] = test system: Pseudomonas aeruginosa; assay: Antibacterial activity against Pseudomonas aeruginosa 12-16 after 18 hrs by agar dilution method; format: functional; settings: 12-16, 18 h
[21] = test system: Acinetobacter calcoaceticus; assay: Antibacterial activity against Acinetobacter calcoaceticus ATCC 19606 after 18 hrs by agar dilution method; format: functional; settings: ATCC 19606, 18 h
[22] = test system: Enterobacter cloacae; assay: Antibacterial activity against Enterobacter cloacae ATCC 43560 after 18 hrs by agar dilution method; format: functional; settings: ATCC 43560, 18 h
[23] = test system: Klebsiella aerogenes; assay: Antibacterial activity against Enterobacter aerogenes ATCC 13048 after 18 hrs by agar dilution method; format: functional; settings: ATCC 13048, 18 h
[24] = test system: Serratia marcescens; assay: Antibacterial activity against Serratia marcescens ATCC 21074 after 18 hrs by agar dilution method; format: functional; settings: ATCC 21074, 18 h
[25] = test system: Morganella morganii; assay: Antibacterial activity against Morganella morganii ATCC 25830 after 18 hrs by agar dilution method; format: functional; settings: ATCC 25830, 18 h
[26] = test system: Providencia rettgeri; assay: Antibacterial activity against Providencia rettgeri ATCC 31052 after 18 hrs by agar dilution method; format: functional; settings: ATCC 31052, 18 h
[27] = test system: Proteus vulgaris; assay: Antibacterial activity against Proteus vulgaris ATCC 29905 after 18 hrs by agar dilution method; format: functional; settings: ATCC 29905, 18 h
[28] = test system: Proteus mirabilis; assay: Antibacterial activity against Proteus mirabilis 12-6 after 18 hrs by agar dilution method; format: functional; settings: 12-6, 18 h
[29] = test system: Stenotrophomonas maltophilia; assay: Antibacterial activity against Stenotrophomonas maltophilia ATCC 13636 after 18 hrs by agar dilution method; format: functional; settings: ATCC 13636, 18 h
[30] = test system: Citrobacter freundii; assay: Antibacterial activity against Citrobacter freundii ATCC 43864 after 18 hrs by agar dilution method; format: functional; settings: ATCC 43864, 18 h
[31] = test system: Mycobacterium tuberculosis; assay: Antibacterial activity against Mycobacterium tuberculosis H37Rv […] by agar dilution method; format: functional
[32] = test system: Mycobacterium tuberculosis; assay: Antibacterial activity against Mycobacterium tuberculosis isolate FJ05349 […] by agar dilution method; format: functional
[33] = test system: Mycobacterium tuberculosis; assay: Antibacterial activity against Mycobacterium tuberculosis isolate FJ05060 […] by agar dilution method; format: functional
[34] = test system: HeLa; assay: Cytotoxicity against human HeLa cells after 48 hrs by SRB assay; format: functional, cell-based
How it was run: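 HeLa human cervical carcinoma cells obtained from ATCC. Cytotoxicity was read by sulforhodamine B staining following an earlier published protocol, with doxorubicin hydrochloride as positive control. Values are reported as IC50.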

CNC(=N)NCCC/C=C/CCC[C@H](C)C[C@H](C)[C@H]1OC(=O)[C@H](C)[C@H](O)/C=C/[C@H](C)[C@H](O)C[C@H](O)[C@H](C)[C@@H](O)CC[C@H](C)[C@H](O)C[C@]2(O)O[C@H](C[C@@H](OC(=O)CC(=O)O)C[C@H](O)C[C@@H](O)[C@H](C)[C@H](O)/C=C/C=C/[C@@H]1C)C[C@H](O)[C@H]2O
MIC [1]: 4 to 32 µg/mL (≈ 3.5 to 28 µM)
MIC [2]: 4 to 32 µg/mL (≈ 3.5 to 28 µM)
MIC [3]: 4 to 32 µg/mL (≈ 3.5 to 28 µM)
MIC [4]: 64 µg/mL (≈ 56 µM)
MIC [5]: 64 µg/mL (≈ 56 µM)
MIC [6]: 64 µg/mL (≈ 56 µM)
MIC [7]: 64 µg/mL (≈ 56 µM)
MIC [8]: 8 to 32 µg/mL (≈ 7 to 28 µM)
MIC [9]: > 64 µg/mL
MIC [10]: > 64 µg/mL
MIC [11]: > 64 µg/mL
MIC [12]: > 64 µg/mL
MIC [13]: > 64 µg/mL
MIC [14]: > 64 µg/mL
MIC [15]: > 64 µg/mL
MIC [16]: > 64 µg/mL
MIC [17]: > 64 µg/mL
MIC [18]: > 64 µg/mL
MIC [19]: > 64 µg/mL
MIC [20]: > 64 µg/mL
MIC [21]: > 64 µg/mL
MIC [22]: > 64 µg/mL
MIC [23]: > 64 µg/mL
MIC [24]: > 64 µg/mL
MIC [25]: > 64 µg/mL
MIC [26]: > 64 µg/mL
MIC [27]: > 64 µg/mL
MIC [28]: > 64 µg/mL
MIC [29]: > 64 µg/mL
MIC [30]: > 64 µg/mL
MIC [31]: 4 µg/mL (≈ 3.5 µM)
MIC [32]: 4 to 16 µg/mL (≈ 3.5 to 14 µM)
MIC [33]: 4 to 16 µg/mL (≈ 3.5 to 14 µM)
IC50 [34]: 3 to 9 µM

CNC(=N)NCCC/C=C/CCC[C@H](C)C[C@H](C)[C@H]1OC(=O)[C@H](C)[C@H](O)/C=C/[C@H](C)[C@H](O)C[C@H](O)[C@H](C)[C@@H](O)CC[C@H](C)[C@H](O)C[C@]2(O)O[C@H](C[C@@H](O)C[C@H](OC(=O)CC(=O)O)C[C@@H](O)[C@H](C)[C@H](O)/C=C/C=C/[C@@H]1C)C[C@H](O)[C@H]2O
MIC [1]: 4 to 32 µg/mL (≈ 3.5 to 28 µM)
MIC [2]: 4 to 32 µg/mL (≈ 3.5 to 28 µM)
MIC [3]: 4 to 32 µg/mL (≈ 3.5 to 28 µM)
MIC [4]: 64 µg/mL (≈ 56 µM)
MIC [5]: 64 µg/mL (≈ 56 µM)
MIC [6]: 64 µg/mL (≈ 56 µM)
MIC [7]: 64 µg/mL (≈ 56 µM)
MIC [8]: 8 to 32 µg/mL (≈ 7 to 28 µM)
MIC [9]: > 64 µg/mL
MIC [10]: > 64 µg/mL
MIC [11]: > 64 µg/mL
MIC [12]: > 64 µg/mL
MIC [13]: > 64 µg/mL
MIC [14]: > 64 µg/mL
MIC [15]: > 64 µg/mL
MIC [16]: > 64 µg/mL
MIC [17]: > 64 µg/mL
MIC [18]: > 64 µg/mL
MIC [19]: > 64 µg/mL
MIC [20]: > 64 µg/mL
MIC [21]: > 64 µg/mL
MIC [22]: > 64 µg/mL
MIC [23]: > 64 µg/mL
MIC [24]: > 64 µg/mL
MIC [25]: > 64 µg/mL
MIC [26]: > 64 µg/mL
MIC [27]: > 64 µg/mL
MIC [28]: > 64 µg/mL
MIC [29]: > 64 µg/mL
MIC [30]: > 64 µg/mL
MIC [31]: 4 µg/mL (≈ 3.5 µM)
MIC [32]: 4 to 16 µg/mL (≈ 3.5 to 14 µM)
MIC [33]: 4 to 16 µg/mL (≈ 3.5 to 14 µM)
IC50 [34]: 3 to 9 µM
